# Screening results (PubChem)
# Most compounds without a hit are left out; they make up all but 4.3% or so of the library.
# TAAR1 antagonist: antagonists of human TAAR1; CHO RD-HGA16 TAAR1, Fluo-8 calcium fluorescence, antagonist; inhibition, % at 3 µM; 1.5% of 360,000 active; AID 624466;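 active = inhibition above a per-plate cutoff, the mean inhibition of test compounds on that plate plus 3 SD, cut at about 49% in these data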;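 note: 0% = DMSO plus EC80 beta-PEA response and 100% = DMSO alone without agonist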
#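 Test system: CHO RD-HGA16 cells bearing hTAAR1 | Reagent: β-PEA, EC80 | Compound dosing: 3 µM, single point | Schedule: Dye loading 75 min at 37 °C, then 30 min room temperature | Signal: Calcium fluorescence with Fluo-8 | Evaluation: Percent inhibition of PEA-evoked calcium signal, max/basal emission ratio | Control set: DMSO-only wells and EC80 β-PEA-stimulated wells | Repeats: Singlicate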
# TAAR1 agonist: agonists of human TAAR1; activation, % at 3 µM; AID 624467; CHO RD-HGA16 TAAR1, Fluo-8 calcium fluorescence; vehicle wells 0%, saturating PEA agonist 100%; 0.99% of 360,000 active; Q96RJ0;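 active = activation above the mean activation of all test compounds in the run plus 3 SD, cut at about 38% in these data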
#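 Test system: RD-HGA16 (CHO) cells co-expressing Gα16 and hTAAR1; dosing: one-point dosing at 3 µM (nominal); timing: 17-24 h seeding, 75 min 37 °C dye, 30 min RT; signal: kinetic Fluo-8 calcium fluorescence; read-out basis: % activation relative to PEA EC100 response; controls: DMSO and PEA EC100; replicates: n 1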
# HTR2A ag: mouse HTR2A agonism via beta-arrestin recruitment | P35363 | CHO-K1 mHTR2A beta-arrestin complementation, luminescence; percent of 30 µM serotonin response | activation, % at 7.6 µM | 0.66% of 360,000 active | AID 624169;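 active = activation above a run cutoff, the mean activation of all tested compounds plus 3 SD, cut at about 14% in these data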;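 note: 0% = plate median of compound wells and 100% = 30 µM serotonin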
# MC4R antag cAMP: antagonists of human melanocortin 4 receptor (MC4R) | AID 540295 | 0.48% of 360,000 active | inhibition, % at 6.5 µM | P32245 | MC4R-expressing cells, MTII-stimulated cAMP, LANCE TR-FRET;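 active = inhibition above its plate's cutoff, the mean of tested wells on that plate plus 3 SD, cut at about 29% in these data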;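 note: 0% = Melanotan II alone and 100% = Melanotan II plus saturating MCL0020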
#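 material = U2OS cells stably expressing human melanocortin 4 receptor (MC4R) | also added = Melanotan II challenge | dosing = single nominal compound dose of 6.5 µM | detection = TR-FRET with Eu-cAMP and labeled anti-cAMP, 671 nm | replication = singlicate | timing = compound 30 min, challenge 1 h, detection 1 h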
# Beta2AR agonist: activates human beta-2 adrenergic receptor causing internalization. AID 504454. 0.43% of 340,000 active. Am2.2-beta2AR cells, FAP receptor internalization, flow cytometry. response, % (no concentration beside the values). P07550;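 active = response above a set limit, near 3 SD of response in nonfluorescent compounds, cut at about 42% in these data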
# Target sequence (P07550 whole entry, looked up): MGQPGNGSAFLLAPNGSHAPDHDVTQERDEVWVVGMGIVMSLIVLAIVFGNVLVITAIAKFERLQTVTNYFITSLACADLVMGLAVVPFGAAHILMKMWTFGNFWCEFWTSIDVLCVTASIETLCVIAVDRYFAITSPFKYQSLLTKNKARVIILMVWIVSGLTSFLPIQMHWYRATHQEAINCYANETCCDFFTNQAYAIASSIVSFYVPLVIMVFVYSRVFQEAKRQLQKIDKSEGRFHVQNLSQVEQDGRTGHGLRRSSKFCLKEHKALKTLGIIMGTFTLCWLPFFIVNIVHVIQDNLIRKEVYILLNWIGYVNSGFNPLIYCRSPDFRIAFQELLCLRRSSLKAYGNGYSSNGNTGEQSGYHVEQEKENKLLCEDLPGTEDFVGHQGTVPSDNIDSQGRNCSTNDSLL
# MC4R barr agon: human MC4R agonism via beta-arrestin | P32245 | U2OS MC4R beta-arrestin complementation, luminescence; percent of melanotan II response, DMSO zero | activation, % at 8.9 µM | 0.98% of 360,000 active | AID 540308;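 active = activation above a per-plate cutoff, the mean activation of sample wells on that plate plus 3 SD, cut at about 8% in these data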
# MC4R barr ag: human MC4R beta-arrestin agonism confirmation; shares compounds with MC4R barr agon; U2OS MC4R beta-arrestin recruitment, luminescence; scaled DMSO 0%, Melanotan II 100%; activation, % at 8.9 µM; 31% of 2,400 active;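 active = mean activation across replicates above the hit cutoff set in the earlier primary screen, cut at about 8% in these data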
# MOR-DOR barr ag: activates mu-delta opioid heterodimer, MC4R agonist counter-screen; activation, % at 9.2 µM; AID 602194; 5.8% of 2,400 active; shares compounds with MC4R barr agon; U2OS PathHunter beta-arrestin, beta-gal luminescence; percent of deltorphin B response, DMSO zero;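 active = mean activation across replicates exceeds the hit threshold derived in the earlier primary screen, cut at about 18% in these data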;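 note: 100% = deltorphin B at 0.9 µM final and 0% = DMSO alone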
# * marks the source's active call; other numbers are inactive results; / = no result given.
SMILES,TAAR1 antagonist,TAAR1 agonist,HTR2A ag,MC4R antag cAMP,Beta2AR agonist,MC4R barr agon,MC4R barr ag,MOR-DOR barr ag
Clc1cccc(CN2CCN(c3ncccn3)CC2)c1Cl,-14,1,14,2,-3,2,/,/
COc1ccc([C@H]2C[C@H](n3cc(-c4ccc(F)cc4)nn3)[C@@H](O)CN2C(=O)C2CCCCC2)cc1,8,0,-3,4,/,0,/,/
Cc1cc(CSc2ccccc2)ccc1NC(=O)c1ccc(Br)cc1,22,5,3,-4,14,9.9*,12*,7
S=C(Nc1cccc(Cl)c1)N1CCN(c2ccccn2)CC1,-6,5,2,1,0,-1,/,/
Cc1cc(C)c(S(=O)(=O)Cc2ccccc2)c(Cl)n1,-11,1,7,2,-8,-1,/,/
CC(C)c1ccc(NC(=O)COC(=O)/C=C/c2cccc(Br)c2)cc1,-3,0,-1,-2,-7,11*,5,3
CCOC(=O)CN1C(=O)S/C(=C/c2ccc3c(c2)n(C)c(=O)n3C)C1=O,-4,1,2,-4,6,-3,/,/
CCC(=O)Nc1cccc(-c2nc3ccccc3o2)c1,-2,11,-1,-5,2,-2,/,/
COC(=O)C1=C(C)N(Cc2ccc(C(F)(F)F)cc2)C(=NCc2ccc3c(c2)OCO3)NC1c1ccccc1C(F)(F)F (centres undefined),-1,17,/,/,/,/,/,/
N#Cc1ccc(-c2cccnc2)nc1SCC(=O)c1ccccc1,15,5,0,8,-79,11*,7,2
CCOc1ccccc1-c1nc(-c2ccc(NC(=O)Cc3ccc(OC)cc3)cc2)no1,-12,5,-2,-13,-2,21*,25*,21*
CC(C)c1nnc(NC(=O)C2CCN(C(=O)Nc3ccccc3)CC2)s1,-9,12,5,14,-1,1,/,/
COc1nc2c(C)cccc2cc1-c1noc(-c2ccco2)n1,-13,2,0,3,-3,14*,5,2
FC(F)Oc1ccccc1/C=N/Nc1nc2ccccc2o1,-5,0,-9,0,-2,7,/,/
CCN(C(=O)c1cc2c(=O)[nH]c3ccc(C)cc3c2s1)c1ccc(F)cc1,-36,0,0,9,-3,12*,2,6
Cc1ccc(C(=O)c2coc3c2C(=O)C(=O)c2ccccc2-3)cc1,22,13,6,-7,14,16*,17*,9
COc1ccc(C(=O)COC(=O)c2cc(=O)[nH]c3ccccc23)c(OC)c1,-3,5,3,-9,3,12*,-1,2
CC(C)c1ccc([C@@H]2O[C@H](CCc3ccccc3)CC3=C2C(=O)OC(C)(C)O3)cc1,18,1,-5,/,/,/,/,/
COc1ccccc1C(=O)NNC(=O)c1ccc(Br)cc1,-4,0,1,13,8,0,/,/
O=C(Nc1ccccc1C(=O)N1CCCCCC1)c1ccc(Cl)cc1,0,-1,-2,19,2,-2,/,/
O=C(Nc1cccc(NC(=O)c2ccco2)c1)c1cccc(Br)c1,29,37,-8,18,-6,0,/,/
C#CCOCCOCCOCCNc1nc(N2CCN(C(=O)CCCCCCCCCCNC(=O)[C@H]([C@@H](C)CC)n3cc(CCCCCN)nn3)CC2)nc(N2CCN(C(=O)CCCCCCCCCCNC(=O)[C@@H]([C@H](C)O)n3cc(C)nn3)CC2)n1,/,/,5,23,29,3,/,/
Nc1[nH]c(C(=O)c2ccc(Br)cc2)c(-c2ccccc2Cl)c1C(=O)NCCc1c[nH]c2ccccc12,6,9,/,/,/,/,/,/
COc1ccc(NC(=O)Nc2nnc(-c3ccccc3SCc3ccccc3)s2)cc1,34,9,-1,1,3,18*,17*,5
Cc1ccc(Cn2ccc(NC(=O)c3cc(-c4ccccc4)on3)n2)cc1,-7,10,-4,6,8,11*,-4,3
SMILES,TAAR1 antagonist,TAAR1 agonist,HTR2A ag,MC4R antag cAMP,Beta2AR agonist,MC4R barr agon,MC4R barr ag,MOR-DOR barr ag
CN1C(C(=O)Nc2ccc(F)cc2F)=CC(c2cccs2)=NS1(=O)=O,6,3,-8,4,2,0,/,/
Cc1c(Cl)cccc1NC(=O)CSc1nnc(C)n1CC1CCCO1 (centres undefined),-9,0,-3,4,3,-2,/,/
Cc1cccc(Oc2nccc(C(F)(F)F)c2C(=O)Nc2ccc(F)cc2F)c1,3,5,1,-10,2,20*,0,5
COc1ccc(NC(=S)N/N=C/c2cccn2Cc2ccccc2F)cc1,23,-2,1,13,-9,10*,0,7
CC(=O)c1sc(NC(=O)CCCOc2ccc(Cl)cc2)nc1C,9,6,4,-6,0,11*,2,2
CC1(CCC(=O)N2CCCC(Nc3ccc(F)cc3)C2)CC1 (centres undefined),-13,-2,-1,-5,2,2,/,/
O=C(CCN1C(=O)/C(=C/c2ccccc2F)SC1=S)NC1C=CS(=O)(=O)C1 (centres undefined),-21,2,8,-3,-2,10*,-1,2
O=C(NC(=S)Nc1ccccc1Br)c1ccc2c(c1)OCO2,-3,3,10,2,-2,11*,-2,2
CCN(C(=O)Cn1nc(C)c([N+](=O)[O-])c1C)c1c(N)n(Cc2ccccc2)c(=O)[nH]c1=O,13,1,-5,1,-1,-4,/,/
CCNC(=S)NNC(=O)c1cc(-c2ccc(OCC)cc2)nc2ccccc12,22,8,-3,-11,-15,-1,/,/
O=C(CCN1C(=O)/C(=C/c2cccs2)SC1=S)Nc1ccc(O)cc1,15,4,-7,-4,-6,11*,6,6
CCCCC(=O)OCC(=O)N1N=C(c2c[nH]c3ccccc23)C(O)C1c1ccc(OC)cc1 (centres undefined),15,4,5,12,4,15*,8.3*,5
O=c1ccn(CCOc2ccc(Cl)cc2)c(=O)[nH]1,-3,8,-1,7,1,1,/,/
CC(c1ccccc1)c1nnc(NC(=O)c2ccc3c(c2)OCO3)s1 (centres undefined),-6,11,6,3,-5,15*,-2,4
